pKd: −log10 of the molar value.
Legend:
Rattus norvegicus [1] = assay: Number of T4 binding sites in rat liver from TCDD treated rats at a dose of 50 ug/Kg; format: functional
Procedure, shortened: (§1)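 Male Sprague–Dawley rats (200–250 g), five per group, gavaged with TCDD (0, 12, 25, 37 or 50 µg/kg) in corn oil at 0.1 mL/kg; controls got corn oil. Livers were taken after 9 days and pooled per group. Nuclear extract (10 µg protein, buffer B, pH 7.6) was incubated 2 h at 25 °C with 0.1–2.4 nM [125I]T4. Bound ligand was isolated on Sephadex G-25, specific binding taken as total minus excess-T4, Scatchard analysis, duplicates.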

Rattus norvegicus [2] = assay: Number of T4 binding sites in rat liver from TCDD treated rats at a dose of 25 ug/Kg; format: functional; procedure, shortened: as §1
Rattus norvegicus [3] = assay: Serum T4 level was determined in TCDD-treated rat at a dose of 12 ug/Kg; format: functional, organism-based
Procedure, shortened: (§2)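 Male Sprague–Dawley rats (200–250 g, 6 weeks old), in groups of five, were dosed by gavage with TCDD at 0, 12, 25, 37 or 50 µg/kg body weight in corn oil (0.1 mL/kg). Controls received corn oil alone. Animals were killed by CO2 9 days after dosing.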

[4] = Binding affinity of [125I]T4 to rat liver nuclear extract at a dose of 25 ug/Kg; procedure, shortened: as §1
Rattus norvegicus [5] = assay: Number of T4 binding sites in rat liver from TCDD treated rats at a dose of 12 ug/Kg; format: functional; procedure, shortened: as §1
Rattus norvegicus [6] = assay: Body weight was determined in TCDD-treated rat at a dose of 12 ug/Kg; format: functional; procedure, shortened: as §2
[7] = Binding affinity of [125I]-T4 to rat liver nuclear extract at a dose of 37 ug/Kg; procedure, shortened: as §1
Rattus norvegicus [8] = assay: Body weight was determined in TCDD-treated rats at a dose of 50 ug/Kg; format: functional; procedure, shortened: as §2
[9] = Binding affinity of [125I]T4 to rat liver nuclear extract at a dose of 50 ug/Kg; procedure, shortened: as §1
Rattus norvegicus [10] = assay: Serum T4 level was determined in TCDD-treated rat at a dose of 25 ug/Kg; format: functional, organism-based; procedure, shortened: as §2
Rattus norvegicus [11] = species: Rattus norvegicus; assay: Body weight (after treatment) was determined; format: functional; procedure, shortened: as §2
Rattus norvegicus [12] = assay: Number of T4 binding sites in rat liver from TCDD treated rats at a dose of 37 ug/Kg; format: functional; procedure, shortened: as §1
[13] = Binding affinity of [125I]T4 to rat liver nuclear extract at a dose of 12 ug/Kg; procedure, shortened: as §1
Rattus norvegicus [14] = species: Rattus norvegicus; assay: Number of T4 binding sites in rat liver from TCDD treated rats; format: functional; procedure, shortened: as §1
Rattus norvegicus [15] = species: Rattus norvegicus; assay: Serum T4 level was determined in rats; format: functional, organism-based; procedure, shortened: as §2
Rattus norvegicus [16] = assay: Liver weight was determined in TCDD-treated rats at a dose of 37 ug/Kg; format: functional; procedure, shortened: as §2
Rattus norvegicus [17] = assay: Liver weight was determined in TCDD-treated rats at a dose of 50 ug/Kg; format: functional; procedure, shortened: as §2
Rattus norvegicus [18] = assay: Serum T4 level was determined in TCDD-treated rat at a dose of 50 ug/Kg; format: functional, organism-based; procedure, shortened: as §2
Rattus norvegicus [19] = assay: Body weight was determined in TCDD-treated rats at a dose of 25 ug/Kg; format: functional; procedure, shortened: as §2
Rattus norvegicus [20] = assay: Liver weight was determined in TCDD-treated rat at a dose of 12 ug/Kg; format: functional; procedure, shortened: as §2
[21] = Binding affinity of [125I]T4 to rat liver nuclear extract (CONTROL); procedure, shortened: as §1
Rattus norvegicus [22] = species: Rattus norvegicus; assay: Liver weight was determined in rats; format: functional; procedure, shortened: as §2
Rattus norvegicus [23] = assay: Serum T4 level was determined in TCDD-treated rat at a dose of 37 ug/kg; format: functional, organism-based; procedure, shortened: as §2
Rattus norvegicus [24] = assay: Body weight was determined in TCDD-treated rats at a dose of 37 ug/Kg; format: functional; procedure, shortened: as §2
Rattus norvegicus [25] = assay: Liver weight was determined in TCDD-treated rats at a dose of 25 ug/Kg; format: functional; procedure, shortened: as §2

## Clc1cc2c(cc1Cl)Oc1cc(Cl)c(Cl)cc1O2 [2,3,7,8-TETRACHLORODIBENZO-P-DIOXIN]
Rattus norvegicus [1]
  Activity: <6.65 nM/mg
Rattus norvegicus [2]
  Activity: <4.12 nM/mg
Rattus norvegicus [3]
  Serum T4: < 5.6 µg/dL
[4]
  pKd: 9.25
Rattus norvegicus [5]
  Activity: <4.06 nM/mg
Rattus norvegicus [6]
  Weight: 293 g
[7]
  pKd: 9.16
Rattus norvegicus [8]
  Weight: <271 g
[9]
  pKd: 9.14
Rattus norvegicus [10]
  Serum T4: < 4.4 µg/dL
Rattus norvegicus [11]
  Weight: 302 g
Rattus norvegicus [12]
  Activity: <8.71 nM/mg
[13]
  pKd: 9.32
Rattus norvegicus [14]
  Activity: <3.24 nM/mg
Rattus norvegicus [15]
  Serum T4: 7.6 µg/dL
Rattus norvegicus [16]
  Weight: <19.3 g
Rattus norvegicus [17]
  Weight: <19.9 g
Rattus norvegicus [18]
  Serum T4: < 4.2 µg/dL
Rattus norvegicus [19]
  Weight: <273 g
Rattus norvegicus [20]
  Weight: <18.9 g
[21]
  pKd: 9.15
Rattus norvegicus [22]
  Weight: 15.1 g
Rattus norvegicus [23]
  Serum T4: < 4.1 µg/dL
Rattus norvegicus [24]
  Weight: <274 g
Rattus norvegicus [25]
  Weight: <18.3 g
